Series [1] addresses T1, Kinesin-like protein KIF11 (Homo sapiens, UniProt P52732).
T1 sequence (P52732 whole entry): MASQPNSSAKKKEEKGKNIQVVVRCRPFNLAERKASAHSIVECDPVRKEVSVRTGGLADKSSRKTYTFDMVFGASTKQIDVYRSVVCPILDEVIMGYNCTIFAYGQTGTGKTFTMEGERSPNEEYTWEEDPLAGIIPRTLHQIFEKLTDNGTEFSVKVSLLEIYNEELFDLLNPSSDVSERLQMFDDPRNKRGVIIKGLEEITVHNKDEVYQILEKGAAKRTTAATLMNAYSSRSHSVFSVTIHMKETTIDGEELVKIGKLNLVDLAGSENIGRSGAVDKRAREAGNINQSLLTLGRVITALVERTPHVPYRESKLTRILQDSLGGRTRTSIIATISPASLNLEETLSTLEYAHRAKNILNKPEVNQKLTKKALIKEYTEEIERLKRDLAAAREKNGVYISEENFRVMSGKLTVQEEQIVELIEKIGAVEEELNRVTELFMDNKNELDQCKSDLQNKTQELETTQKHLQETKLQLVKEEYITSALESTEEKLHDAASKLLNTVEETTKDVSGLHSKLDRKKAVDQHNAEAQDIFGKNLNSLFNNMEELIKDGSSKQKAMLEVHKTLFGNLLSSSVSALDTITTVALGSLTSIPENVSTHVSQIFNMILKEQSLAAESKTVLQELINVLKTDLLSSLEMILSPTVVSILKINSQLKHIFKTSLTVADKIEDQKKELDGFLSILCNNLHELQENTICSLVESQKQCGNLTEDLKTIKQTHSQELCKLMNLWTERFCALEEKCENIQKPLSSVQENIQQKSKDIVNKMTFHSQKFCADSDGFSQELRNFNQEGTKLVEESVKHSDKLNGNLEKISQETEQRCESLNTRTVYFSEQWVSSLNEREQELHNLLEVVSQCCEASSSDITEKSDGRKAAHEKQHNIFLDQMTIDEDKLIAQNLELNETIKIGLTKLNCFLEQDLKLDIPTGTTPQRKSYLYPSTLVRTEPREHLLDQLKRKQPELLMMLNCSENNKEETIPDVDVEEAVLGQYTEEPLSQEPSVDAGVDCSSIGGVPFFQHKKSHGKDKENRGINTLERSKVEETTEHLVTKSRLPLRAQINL
The series is described as follows: Inhibition of KSP.

Series [2] can be described thus: Partition coefficient, log P of the compound. The series is classed as physicochemical. The conditions noted are these: octanol/water.
Series [3] can be described thus: Ratio of IC50 for human KBV1 cells to human KB31 cells after 16 hrs. Format: cell-based. The conditions noted are these: KBV1 cells and KB31 cells, read-out: Ratio IC50. In outline: (§1)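 IC50 for induction of G2/M (mitotic) block was determined in two human epidermoid carcinoma lines: parental KB-3-1, which lacks Pgp, and KB-V-1. KB-V-1 was derived by culturing KB-3-1 with vinblastine and highly overexpresses Pgp. The MDR ratio is the quotient of the KB-V-1 IC50 over the KB-3-1 IC50.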

Series [4] is described as follows: Dissociation constant, pKa of the compound. The series is classed as physicochemical. An outline of the steps:
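Ionization constant measured with an automated pKa titrator; the value is the average of n = 3 determinations.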

Series [5] in a line: Solubility in 0.1 M citrate at pH 4.0. Particulars: 0.1 M citrate buffer. The series is classed as physicochemical. In outline: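 Aqueous solubility measured on the free-base form in 0.1 M citrate, with an initial pH of 4.0.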
Series [6] has as its target Voltage-gated inwardly rectifying potassium channel KCNH2 (Homo sapiens, UniProt Q12809). Briefly: Inhibition of hERG expressed in CHO cells by cell voltage clamp assay. Format: toxicity, cell-based.
For series [7], the system named is MDR1. Briefly: Efflux ratio of permeability from basolateral to apical over apical to basolateral side of the […] cell transfected with MDR1 by monolayer transport assay. The conditions noted are these: LLC-PK1. The series is classed as ADME, cell-based. In outline: (§2)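 Monolayer transport assay in LLC-PK1 cells transfected with the human MDR1 gene. The efflux ratio is basolateral-to-apical over apical-to-basolateral transport. Passive permeability is reported in 10^-6 cm/s.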

Series [8] addresses T1, Kinesin-like protein KIF11. The series is described as follows: Inhibition of KSP in KB31 cells. The series is classed as cell-based. An outline of the steps: as §1
For series [9], the target named is T1, Kinesin-like protein KIF11. Briefly: Inhibition of KSP in KBV1 cells overexpressing Pgp. Format: cell-based. An outline of the steps:
as §1

The subject of series [10] is MDR1. Briefly: Permeability across LLCPK1 cells expressing MDR1 gene. Format: ADME, cell-based. Particulars: human, LLC-PK1; read-out: permeability. In outline: as §2

Voltage-gated inwardly rectifying potassium channel KCNH2, sequence (Q12809 whole entry): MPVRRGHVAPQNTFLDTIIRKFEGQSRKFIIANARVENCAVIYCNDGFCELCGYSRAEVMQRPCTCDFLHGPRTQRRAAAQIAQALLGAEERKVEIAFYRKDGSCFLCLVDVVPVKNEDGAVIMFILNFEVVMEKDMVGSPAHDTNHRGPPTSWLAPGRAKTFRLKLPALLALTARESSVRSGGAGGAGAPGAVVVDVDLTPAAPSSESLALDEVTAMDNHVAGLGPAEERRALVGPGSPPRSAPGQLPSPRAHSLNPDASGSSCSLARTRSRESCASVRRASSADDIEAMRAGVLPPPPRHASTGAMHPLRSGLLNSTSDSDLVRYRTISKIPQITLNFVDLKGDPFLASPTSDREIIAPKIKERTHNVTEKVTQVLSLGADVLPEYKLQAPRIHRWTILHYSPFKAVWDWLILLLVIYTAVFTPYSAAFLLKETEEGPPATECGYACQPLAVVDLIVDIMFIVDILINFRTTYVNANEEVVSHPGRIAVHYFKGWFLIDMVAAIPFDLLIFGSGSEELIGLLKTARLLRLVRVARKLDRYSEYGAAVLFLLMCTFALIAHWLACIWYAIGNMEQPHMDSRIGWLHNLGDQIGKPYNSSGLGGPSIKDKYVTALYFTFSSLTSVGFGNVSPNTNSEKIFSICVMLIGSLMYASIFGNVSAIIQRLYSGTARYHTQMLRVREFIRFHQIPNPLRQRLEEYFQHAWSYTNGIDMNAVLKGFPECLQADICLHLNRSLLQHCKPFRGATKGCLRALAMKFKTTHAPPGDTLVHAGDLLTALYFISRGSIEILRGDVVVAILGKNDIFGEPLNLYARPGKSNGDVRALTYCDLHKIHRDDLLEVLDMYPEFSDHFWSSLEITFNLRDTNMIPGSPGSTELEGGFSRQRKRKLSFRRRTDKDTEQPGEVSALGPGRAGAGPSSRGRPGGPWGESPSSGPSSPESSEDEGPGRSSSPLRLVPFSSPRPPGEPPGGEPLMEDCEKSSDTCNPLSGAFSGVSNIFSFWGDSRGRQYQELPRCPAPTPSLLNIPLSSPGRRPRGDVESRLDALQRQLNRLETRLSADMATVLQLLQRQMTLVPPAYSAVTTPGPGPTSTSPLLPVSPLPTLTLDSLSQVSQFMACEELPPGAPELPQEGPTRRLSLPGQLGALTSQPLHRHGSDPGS

Take `CN(C)C(=O)N1CC(c2cc(F)ccc2F)=C[C@@]1(CCCNCC(F)F)c1ccccc1`: the IC50 in series [1] amounted to 12.1 nM. Further, the log partition coefficient (logP) in [2] came to 3.4. Also, in series [3], the selectivity ratio at 16 h is 3. Also, the pKa in series [4] is 7.

As for `CN(C)C(=O)N1CC(c2cc(F)ccc2F)=C[C@@]1(CCCNCC(F)(F)F)c1ccccc1`, the IC50 in [1] was determined as 110 nM. Besides, the logP in [2] is greater than 3.2. In series [3], the selectivity ratio at 16 h amounted to 1. Also, in [4], the pKa amounted to 5.2.

Turning to `CN(C)C(=O)N1CC(c2cc(F)ccc2F)=C[C@@]1(CCCNCCF)c1ccccc1`, the IC50 in series [1] amounted to 10.2 nM. This compound also had a logP in series [2] of 2.6. The selectivity ratio at 16 h in series [3] was found to be 32. This compound also registered a pKa in series [4] of 8.8.

Take `CN(C)C(=O)N1N=C(c2cc(F)ccc2F)C[C@@]1(CCCN)c1ccccc1`: the solubility in series [5] was greater than 12 mg/mL. Moreover, it took 19300 nM to reach half-maximal inhibition in series [6] (IC50). For the same compound, the selectivity ratio at 16 h in [3] is 490. The same compound returned a pKa in series [4] of 10.3.

In series [1], `CCNCCC[C@@]1(c2ccccc2)C=C(c2cc(F)ccc2F)CN1C(=O)N(C)C` showed a half-inhibitory concentration (IC50) of 10.2 nM. Besides, in series [2], the logP worked out at 1.6. For the same compound, the selectivity ratio at 16 h in series [3] was greater than 135. In series [4], the pKa is 10.7.

As for `CN(C)C(=O)N1CC(c2cc(F)ccc2F)=C[C@@]1(CC[C@H](N)C(F)F)c1ccccc1`, the IC50 in [1] was 5.2 nM; in series [6], 15900 nM; in series [8], 24 nM; in series [9], 123 nM. For the same compound, the logP in series [2] stood at 3.2. Besides, the solubility in [5] was greater than 10 mg/mL. For the same compound, the selectivity ratio at 16 h in series [3] turned out to be 5. Further, the efflux ratio in [7] amounted to 2.5. For the same compound, in series [10], the Papp stood at 38 ×10⁻⁶ cm/s.

`CN(C)C(=O)N1CC(c2cc(F)ccc2F)=C[C@@]1(CCCN)c1ccccc1`: the IC50 in series [1] worked out at 2.2 nM; in [6], 7100 nM; in series [9] it was 28000 nM. The logP in [2] amounted to 1.1. The solubility in series [5] was greater than 12 mg/mL. Further, the selectivity ratio at 16 h in series [3] stood at 1200. The same compound had a pKa in [4] of 10.3. For the same compound, the efflux ratio in [7] turned out to be 18.5. The Papp in [10] worked out at 4 ×10⁻⁶ cm/s.

The values above are taken from ChEMBL document CHEMBL1147937, “Kinesin spindle protein (KSP) inhibitors. Part V: discovery of 2-propylamino-2,4-diaryl-2,5-dihydropyrroles as potent, water-soluble KSP inhibitors, and modulation of their basicity by beta-fluorination to overcome cellular efflux by P-glycoprotein” (Bioorg Med Chem Lett, 2007).
